As usually defined, the EC50 is the concentration at which the effect is half-maximal. The term half-life denotes the time in which the quantity being followed falls by half.

Structures can show the parent of a compound that is named as a salt.

Experimental findings from ChEMBL document CHEMBL1135593, “Design and synthesis of a pro-drug of vinblastine targeted at treatment of prostate cancer with enhanced efficacy and reduced systemic toxicity” (J Med Chem, 2002) are described below.

For one data set, the system named is COLO 320. Nature of the data set: In vitro concentration required to kill 50% of COLO 320 human colorectal carcinoma cell line. It is filed as functional, cell-based. The essentials: (§1)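 Cell-kill assay in culture. LNCaP is a PSA-secreting human prostate cancer line. Colo320 is a PSA-nonsecreting human colorectal carcinoma line, used as the non-PSA control. EC50 is the compound dose that kills 50% of the tumor cells.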

Data set [1] has as its system Mus musculus. Nature of the data set: Maximum nonlethal drug dose administered intraperitoneally to non tumor bearing nude mice. Format: functional. The essentials: (§2)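 Nontumor-bearing nude mice were dosed intraperitoneally once daily for 5 consecutive days. MTD is the maximum dose that could be given on this schedule without lethality. P values are reported.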
The test system of a further data set is T47D. The experiment in a line: In vitro concentration required to kill 50% of T47D human breast ductal carcinoma cell line. It is filed as functional, cell-based. A digest of the protocol: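 T47D is a PSA-nonsecreting human breast ductal carcinoma line, used as a control for PSA-secreting LNCaP cells. Compounds were tested in cell culture. EC50 is the dose that kills 50% of the tumor cells.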

Data set [2] concerns Mus musculus. The experiment in a line: Intraperitoneal dose administered to non tumor bearing nude mice. Format: functional. A digest of the protocol: as §2
The test system of data set [3] is LNCaP. Nature of the data set: In vitro concentration required to kill 50% of LNCaP human prostate cancer cell line. It is filed as functional, cell-based. The essentials:
as §1

Data set [4] concerns LNCaP. Nature of the data set: Percent tumor weight reduction after intraperitoneal injection of conjugate dose to nude mice bearing LNCaP tumor xenografts. Format: functional, Mus musculus. A digest of the protocol: (§3)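 Nude mice bearing human prostate LNCaP (PSA-secreting) xenografts were given the conjugate intraperitoneally for 5 consecutive days and followed over six weeks. Serum PSA, tumor weight and body weight were measured at study end. Results are percent relative to vehicle-treated controls, with P values.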

A short description of data set [5]: Percent PSA reduction after intraperitoneal injection of conjugate dose to nude mice bearing LNCaP tumor xenografts. It is filed as functional, Mus musculus. A digest of the protocol:
as §3

In another data set the test system is PSA. The experiment in a line: Time required for PSA to hydrolyze 50% compound at a molar ratio of 1:100. It is filed as ADME. Particulars: PSA (enzyme). The essentials: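 Conjugate and purified human PSA were mixed at a 100:1 molar ratio (substrate:enzyme) in 50 mM Tris·HCl and 140 mM NaCl, pH 7.4. Samples were incubated at 37 °C for 0, 30, 60, 120, 180 or 240 min. T1/2 is the time to 50% cleavage.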

With `CC[C@]1(O)C[C@@H]2CN(CCc3c([nH]c4ccccc34)[C@@](C(=O)OC)(c3cc4c(cc3OC)N(C)C3C45CCN4CC=C[C@](CC)(C45)[C@@H](O)[C@]3(O)C(=O)OC)C2)C1` (some centres not stated), the EC50 with COLO 320 was 0.2 µM; in the data set on T47D, 0.15 µM; with LNCaP [3] it was 0.1 µM. In addition, the MTD with Mus musculus [1] is 0.26 µM/kg. In addition, the Dose in the data set with Mus musculus [2] was found to be 0.26 µM/kg. The compound further came in with a Weight reduction in the data set on LNCaP [4] of 16%. Further, the Reduction in data set [5] is 14%.

On to `CC[C@]1(O)C[C@@H]2CN(CCc3c([nH]c4ccccc34)[C@@](C(=O)OC)(c3cc4c(cc3OC)N(C)C3C45CCN4CC=C[C@](CC)(C45)[C@@H](OC(=O)[C@H](CC(C)C)NC(=O)[C@H](CO)NC(=O)[C@H](CCC(N)=O)NC(=O)C(NC(=O)[C@H](CO)NC(=O)[C@H](CO)NC(=O)[C@H]4CC(O)CN4C(C)=O)C4CCCCC4)[C@]3(O)C(=O)OC)C2)C1.O=C(O)C(F)(F)F` (some centres not stated), for which the EC50 was found to be 87 µM in the data set with COLO 320 and 40 µM in the data set on LNCaP [3]. Also, in the data set on PSA, the half-life turned out to be 35 min.

Turning to `CC[C@]1(O)C[C@@H]2CN(CCc3c([nH]c4ccccc34)[C@@](C(=O)OC)(c3cc4c(cc3OC)N(C)C3C45CCN4CC=C[C@](CC)(C45)[C@@H](OC(=O)[C@@H](N)CC(C)C)[C@]3(O)C(=O)OC)C2)C1` (some centres not stated), the figures for the concentration giving a half-maximal response (EC50) in the data set on COLO 320 and with LNCaP [3] were 6 µM and 4 µM, respectively.

In the case of `CC[C@]1(O)C[C@@H]2CN(CCc3c([nH]c4ccccc34)[C@@](C(=O)OC)(c3cc4c(cc3OC)N(C)C3C45CCN4CC=C[C@](CC)(C45)[C@@H](OC(=O)CN)[C@]3(O)C(=O)OC)C2)C1` (some centres not stated), the results for the EC50 with COLO 320 and in the data set with LNCaP [3] were 1.8 µM and 0.3 µM, respectively.

As to `CC[C@]1(O)C[C@@H]2CN(CCc3c([nH]c4ccccc34)[C@@](C(=O)OC)(c3cc4c(cc3OC)N(C)C3C45CCN4CC=C[C@](CC)(C45)[C@@H](OC(=O)C4CCCN4)[C@]3(O)C(=O)OC)C2)C1.O=C(O)C(F)(F)F` (some centres not stated), the EC50 with COLO 320 was determined as 3 µM; with T47D, 1.6 µM; in the data set on LNCaP [3], 1 µM. Further, the MTD in the data set with Mus musculus [1] stood at 4.6 µM/kg. Also, the Dose in the data set on Mus musculus [2] stood at 4.6 µM/kg. The Weight reduction in the data set with LNCaP [4] is 60%. Further, in data set [5], the Reduction is 33%.

Regarding `CC[C@]1(O)C[C@@H]2CN(CCc3c([nH]c4ccccc34)[C@@](C(=O)OC)(c3cc4c(cc3OC)N(C)[C@H]3[C@@](O)(C(=O)OC)[C@H](OC(C)=O)[C@]5(CC)C=CCN6CC[C@]43[C@@H]65)C2)C1` [VINBLASTINE SULFATE], the EC50 in the data set with LNCaP [3] is 0.5 µM.
